# Results gathered from unrelated publications.
# Lines come from different studies, so protocols differ.
# NTRK3: NT-3 growth factor receptor (NTRK3, Homo sapiens, UniProt Q16288)
# PSMB6/PSMB5/PSMB7: PSMB6/PSMB5/PSMB7 (Homo sapiens, UniProt P28072+P28074+Q99436)
Structure (SMILES),target,assay,system,conditions,inhibition [%]
O=C(O)CC[C@@H](O)C(=O)O,"Methylcytosine dioxygenase TET2 (Mus musculus, UniProt Q4JK59)","enzyme activity, inhibitor",,50 mM,83
CCN1CCN(Cc2ccc(NC(=O)c3ccc(C)c(Oc4ccnc5[nH]ccc45)c3)cc2C(F)(F)F)CC1,"Mitogen-activated protein kinase 3 (MAPK3, Homo sapiens, UniProt P27361)","target engagement in cells, inhibitor, chemoproteomics",A-375,0.5 µM,-44.6
CN(C)C1CCN(CC#Cc2nn(C3CCCC3)c3nc(NCc4ccccc4)ncc23)C1 (stereo not drawn),"Cyclin-dependent kinase 9, with cyclin T1 (CDK9, Homo sapiens, UniProt P50750)","enzyme activity, inhibitor, FRET",,0.1 µM,5
O=C(Nc1ccc(C(F)(F)F)cc1)Nc1cccc(C(=O)Nc2ccc3[nH]ncc3c2)c1,NTRK3,"enzyme activity, inhibitor, FRET",,1 µM,13.5
CCN(CC)CCNC(=O)c1c(C)[nH]c(/C=C2\C(=O)Nc3ccc(F)cc32)c1C,"Dual specificity mitogen-activated protein kinase kinase 7 (MAP2K7, Homo sapiens, UniProt O14733)","enzyme activity, inhibitor",,0.3 µM,11
CCN(c1cc(C#CCN2CCOCC2)cc(C(=O)NCc2c(C)cc(C)[nH]c2=O)c1C)[C@H]1CC[C@H](N(C)CCOC)CC1,"Histone-lysine N-methyltransferase SMYD3 (SMYD3, Homo sapiens, UniProt Q9H7B4)","enzyme activity, inhibitor",,1 µM,13
CN1CCN(CC(=O)Nc2cccc(C(=O)Nc3ccc4[nH]ncc4c3)c2)CC1,NTRK3,"enzyme activity, inhibitor, FRET",,1 µM,23
COC(=O)c1c(O)ccc(O)c1C(=O)c1c(O)cc2c(c1O)[C@@H]1C=C[C@]3(C2)C(=C(O)c2c(O)cc(C)cc2[C@@H]3OC(C)=O)C1=O,PSMB6/PSMB5/PSMB7,"enzyme activity in cells, inhibitor",MCF7,20 µg/mL,55
CC1=C(/C=C/C(C)=C/C=C/C(C)=C/CO)C(C)(C)CCC1,"Prothrombin (Rattus norvegicus, UniProt P18292)","enzyme activity, inhibitor",,200 µg/mL,46
OCc1cc(C(O)CNCCCCCCOCCCCc2ccccc2)ccc1O (stereo not drawn),"C-X-C chemokine receptor type 4 (CXCR4, Homo sapiens, UniProt P61073)","calcium signal, antagonist",U87.CD4.CXCR4,4 µM,11
COC(=O)[C@@]12Oc3c(c(O)cc4c3[C@@H]3C=C[C@]5(C4)C(=C(O)c4c(O)cc(C)cc4[C@@H]5OC(C)=O)C3=O)C(O)=C1C(=O)C=C[C@@H]2O,PSMB6/PSMB5/PSMB7,"enzyme activity in cells, inhibitor",MCF7,20 µg/mL,13
Cc1ccc(C)c(NC(=O)CSc2nnc(Cc3cc(=O)[nH]c(=O)[nH]3)n2-c2ccc(Cl)cc2)c1,"Poly [ADP-ribose] polymerase tankyrase-1 (TNKS, Homo sapiens, UniProt O95271)","enzyme activity, inhibitor",,0.1 µM,3
